High-throughput results: PubChem BioAssay, The Scripps Research Institute Molecular Screening Center
OX1R antag-1 – OX1R (HCRTR1) antagonists, primary screen, fluorescence, CHO/OX1R cells, Fluo-8 calcium, orexin A | Orexin/Hypocretin receptor type 1 (Homo sapiens), O43613 | Fluo-8 calcium fluorescence | inhibition, % at 5 µM | 0.43% of 330,000 active | AID 434989, 2010;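 active = inhibition above its plate's threshold, mean inhibition of all tested compounds on the plate plus 3 SD, cut at about 37% in these data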;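 also: 0% = orexin A challenge wells and 100% = SB-334867-A antagonist wells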
CHO parental Ca – ATP-evoked calcium signal inhibitors, parental CHO, primary screen, counter-screen for OX1R antagonist project, cell-based, fluorescence, Fluo-8 calcium dye | 0.63% of 330,000 active | parental CHO-K1, ATP-induced calcium, Fluo-8 fluorescence | inhibition, % at 5.6 µM;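 active = inhibition above that plate's mean sample inhibition plus 3 SD, cut at about 26% in these data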;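 also: 0% = ATP-challenged DMSO wells and 100% = DMSO wells without ATP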
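Assay system – parental CHO cells · Reagent – ATP stimulus · Detection – intracellular calcium via Fluo-8 no-wash fluorescent dye · Evaluation – percent inhibition of ATP-evoked calcium rise, normalized to controls · Controls – ATP wells versus no-ATP DMSO wells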
TAAR1 antagonist – human TAAR1 antagonists, primary screen, Fluo-8 calcium fluorescence, CHO RD-HGA16 cells; Trace amine-associated receptor 1 (Homo sapiens), Q96RJ0; antagonist; inhibition, % at 3 µM; 1.5% of 360,000 active;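 active = inhibition above a per-plate cutoff, the mean inhibition of test compounds on that plate plus 3 SD, cut at about 49% in these data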;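 also: 0% = DMSO plus EC80 beta-PEA response and 100% = DMSO alone without agonist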
Target sequence (Q96RJ0 whole entry, looked up): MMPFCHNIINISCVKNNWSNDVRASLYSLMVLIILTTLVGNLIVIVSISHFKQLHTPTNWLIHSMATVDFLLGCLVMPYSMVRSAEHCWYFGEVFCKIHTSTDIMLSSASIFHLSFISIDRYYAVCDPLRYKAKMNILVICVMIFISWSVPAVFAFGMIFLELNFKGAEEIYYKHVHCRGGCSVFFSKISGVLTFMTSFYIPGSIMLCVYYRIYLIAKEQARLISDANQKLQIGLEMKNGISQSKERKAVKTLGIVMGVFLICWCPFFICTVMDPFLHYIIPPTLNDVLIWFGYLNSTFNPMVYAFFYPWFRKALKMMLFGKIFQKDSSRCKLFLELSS
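Assay system: CHO-derived RD-HGA16 cells stably expressing human TAAR1 plus Gα16. Timing: 140 s kinetic read after compound, 140 s after agonist. Technique: kinetic Fluo-8 calcium fluorescence measurement. Measure: % inhibition of agonist calcium response.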
OX1R antag-2 – antagonists of human orexin 1 receptor (OX1R); 1.8% of 330,000 active; Orexin/Hypocretin receptor type 1 (Homo sapiens), O43613; inhibition, % at 6.6 µM; AID 485270, 2010; OX1R-expressing cells, FRET antagonist read-out; in the data active = inhibition mostly above about 38%, no sharp cut-off; inactive = mostly below about 40%;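 also: 0% = agonist challenge alone and 100% = reference antagonist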
TAAR1 agonist – human TAAR1 agonists, primary screen, Fluo-8 calcium fluorescence, CHO RD-HGA16 cells; activation, % at 3 µM; vehicle wells 0%, saturating PEA agonist 100%; 0.99% of 360,000 active; Trace amine-associated receptor 1 (Homo sapiens), Q96RJ0; AID 624467, 2012;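 active = activation above the mean activation of all test compounds in the run plus 3 SD, cut at about 38% in these data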
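Assay system: CHO-derived RD-HGA16 cells with stable Gα16 and human TAAR1; timing: 17-24 h seeding, 75 min 37 °C dye, 30 min RT; read-out: % activation from peak over basal fluorescence ratio, DMSO-to-PEA scaled; measured by: kinetic Fluo-8 calcium fluorescence; benchmarks: low control DMSO, high control PEA (EC100); doses: 3 µM single concentration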
GPR7 antag – GPR7 receptor antagonists, primary screen, cell-based, fluorescence, single concentration; 1.1% of 290,000 active; Neuropeptides B/W receptor type 1 (Homo sapiens), P48145; inhibition, % at 4.4 µM; GPR7-expressing cells, fluorescence antagonist assay; in the data active = inhibition above about 16%, passing the limit was not always enough;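 also: cells stimulated with the agonist NPW; 0% = agonist with vehicle and 100% = vehicle without agonist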
TAAR1 ag confirm – human TAAR1 agonists, retest of hits, confirmation, Fluo-8 calcium fluorescence, CHO RD-HGA16 cells. activation, % at 3 µM. scaled: DMSO 0%, maximal phenethylamine 100%. 82% of 2,400 active. shares compounds with TAAR1 agonist. AID 651783, 2012;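 active = activation above a cutoff set at the run's mean compound activation plus 3 SD, cut at about 39% in these data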
Ga16 nonsel ag – nonselective calcium mobilization agonists, CHO-Ga16 cells, counter-screen for hTAAR1 agonist project, cell-based, fluorescence, CHO-Ga16 parental line; shares compounds with TAAR1 agonist; Fluo-8 calcium fluorescence; normalized to maximal ATP response, DMSO zero; activation, % at 3 µM; 50% of 2,400 active; AID 651787, 2012;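 active = activation above the run cutoff, the mean activation over all tested wells plus 3 SD, cut at about 12% in these data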;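 also: 0% = DMSO wells and 100% = maximal ATP response on the peak over basal ratio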
TAAR1 desensitize – TAAR1 desensitization by agonist hits, confirmation, counter-screen for TAAR1 agonist project, cell-based, fluorescence, tachyphylaxis | shares compounds with TAAR1 agonist | CHO RD-HGA16 hTAAR1, Fluo-8 calcium, beta-PEA response inhibition | inhibition, % at 3 µM | 46% of 2,400 active | AID 651951, 2012;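 active = inhibition above the run cutoff, the mean inhibition of all test compounds plus 3 SD, cut at about 49% in these data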;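 also: beta-PEA stimulus applied at its EC80; loss of beta-PEA calcium signal after compound pretreatment read as receptor desensitization; 0% = DMSO with beta-PEA at EC80 and 100% = DMSO alone without agonist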
Ga16 nonsel ant – inhibition of ATP-evoked calcium response in CHO-Ga16 cells, counter-screen for TAAR1 agonist project, cell-based, fluorescence; shares compounds with TAAR1 agonist; CHO-Ga16 ATP-induced calcium, Fluo-8 fluorescence; inhibition, % at 3 µM; 39% of 2,400 active;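 active = inhibition above the plate's mean compound inhibition plus 3 SD, computed per plate, cut at about 22% in these data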;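 also: 0% = EC80 ATP with DMSO and 100% = DMSO wells without ATP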
Starred values were filed as active, the others as inactive; · = no result given. Compounds with a hit are over-represented: about 4.6% of the library has one in this group of screens.

SMILES	OX1R antag-1	CHO parental Ca	TAAR1 antagonist	OX1R antag-2	TAAR1 agonist	GPR7 antag	TAAR1 ag confirm	Ga16 nonsel ag	TAAR1 desensitize	Ga16 nonsel ant
COc1ccc(/C=N/NC(=O)Cc2n[nH]c(=O)[nH]c2=O)cc1	-6	-5	-13	18	8	-7	·	·	·	·
COc1ccc(S(=O)(=O)N2CCN(c3ncccn3)CC2)cc1[N+](=O)[O-]	-20	6	27	6	94*	13	9	7	1	5
COc1cc(/C=C/C(=O)OCC(=O)Nc2ccc([N+](=O)[O-])cc2)ccc1O	21	30	46	6	72*	14	77*	43*	58*	39*
CCC(=O)NC(C)c1cc(Cl)c2ccccc2c1O (centres undefined)	25	-9	22	34	13	·	·	·	·	·
CCN(CC)C(=O)CSc1nnc2c3ccccc3n(C)c2n1	-15	-7	-8	26	3	-5	·	·	·	·
O=C(Nc1ccc(Cl)cc1)Nc1ccc(N2CCOCC2)cc1	-3	9	79*	12	66*	-5	49*	13*	49*	22*
COc1ccccc1N1CCN(C(=O)/C=C/c2cccs2)CC1	-6	-5	-17	7	0	6	·	·	·	·
Cc1ccc(Nc2cc(C)c3c(O)cccc3n2)cc1C	10	14	54*	4	98*	6	96*	28*	87*	25*
CC(=O)Nc1ccc(N(C)C)cc1[N+](=O)[O-]	-19	-8	-16	45	6	-3	·	·	·	·
Cc1cc(=O)[nH]c(Nc2cccc(F)c2)n1	5	24	10	8	51*	-7	81*	2	41	5
COc1cc(C)c(NC(=O)C(=S)NCCc2ccccc2)cc1C	-14	-14	79*	13	66*	-12	92*	2	85*	16
CCOC(=O)c1cc(C)n(CCc2ccccc2)c1C	-20	-24	20	13	51*	18	64*	6	47	9
Cc1cccc(C(=O)NC(NCCc2ccccc2)C(Cl)(Cl)Cl)c1 (centres undefined)	-19	-27	61*	29	80*	-19	69*	-1	48	4
CC1=NN(c2ccccc2)C(=O)/C1=C\C=C1/N(C)c2ccccc2C1(C)C	42*	28*	50*	24	84*	15	67*	45*	57*	49*
CCCOc1ccc(-c2c(C(=O)N/N=C/c3ccncc3)nnn2-c2nonc2N)cc1	-22	-22	18	14	47*	2	30	12*	24	20
